Tests used:
[1] = target: T1, Bromodomain-containing protein 4 (Homo sapiens, UniProt O60885); assay: Inhibition of BRD4 in human PBMC assessed as reduction in LPS-induced IL-6 secretion incubated for 18 to 24 hrs by MSD assay
[2] = target: T1, Bromodomain-containing protein 4; assay: Inhibition of BRD4 in human whole blood assessed as reduction in LPS-induced IL-6 secretion preincubated for 30 mins followed by LPS stimulation and measured after 24 hrs by MSD assay; assay type: tissue-based
[3] = target: Bromodomain-containing protein 4 (Homo sapiens, UniProt O60885, Y390A); assay: Displacement of Alexa Fluor 647 labelled ligand from recombinant human N-terminal 6His-tagged BRD4-BD1 Y390A mutant (1 to 477 residue) expressed in Escherichia coli incubated for 30 mins by TR-FRET assay
[4] = Metabolic stability in mouse hepatocytes assessed as intrinsic clearance per g liver tissue at 0.5 uM measured upto 120 mins by LC-MS/MS analysis; assay type: ADME, cell-based, Hepatocyte; details: 2 h
In short: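 Cryopreserved mouse hepatocytes at 0.7 million cells/mL in Williams Medium E, compound 0.5 μM final (also repeated at 0.05 μM), 37 °C. […] No-cell and no-compound controls.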

[5] = Unbound fraction in Balb/C mouse blood at 100 to 1000 ng/ml by LC-MS/MS-based rapid equilibrium dialysis method; assay type: ADME, tissue-based; details: dose 100-1000 ng/ml
In short: (§1)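 Whole blood (male Balb/C mouse, male Wistar Han rat, male Beagle dog; human from one unmedicated donor) spiked to nominal 100 and 1000 ng/mL; 10 min at 37 °C, then rapid equilibrium dialysis against PBS 4 h at 37 °C, 100 rpm. Matrix-matched acetonitrile extraction, LC-MS/MS; mean of n = 6.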

[6] = Unbound fraction in Wistar Han rat blood at 100 to 1000 ng/ml by LC-MS/MS-based rapid equilibrium dialysis method; assay type: ADME, tissue-based; details: dose 100-1000 ng/ml; in short: as §1
[7] = Unbound fraction in human blood at 100 to 1000 ng/ml by LC-MS/MS-based rapid equilibrium dialysis method; assay type: ADME, tissue-based; details: dose 100-1000 ng/ml; in short: as §1
[8] = target: T2, Cytochrome P450 1A2 (Homo sapiens, UniProt P05177); assay: Inhibition of recombinant human CYP1A2 expressed in Escherichia coli using ER as probe substrate incubated for 15 to 60 mins by fluorometric assay; assay type: ADME
T2 sequence (P05177 whole entry): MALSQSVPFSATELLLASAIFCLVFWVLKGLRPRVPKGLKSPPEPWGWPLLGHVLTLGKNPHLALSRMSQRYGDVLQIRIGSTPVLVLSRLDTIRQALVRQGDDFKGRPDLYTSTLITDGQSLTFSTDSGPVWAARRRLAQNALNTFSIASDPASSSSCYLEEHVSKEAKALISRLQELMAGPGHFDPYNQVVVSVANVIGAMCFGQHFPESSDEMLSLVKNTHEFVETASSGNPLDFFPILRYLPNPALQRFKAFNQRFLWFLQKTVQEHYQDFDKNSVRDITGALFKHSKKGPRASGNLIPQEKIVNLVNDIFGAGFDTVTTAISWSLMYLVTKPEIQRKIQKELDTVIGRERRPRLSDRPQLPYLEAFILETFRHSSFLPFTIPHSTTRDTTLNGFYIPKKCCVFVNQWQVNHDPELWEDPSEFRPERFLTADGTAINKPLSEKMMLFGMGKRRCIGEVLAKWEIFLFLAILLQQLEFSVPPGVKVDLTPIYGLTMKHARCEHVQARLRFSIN
In short: (§2)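 Recombinant human CYPs coexpressed with NADPH reductase in E. coli bactosomes (0.1 mg protein/mL); profluorescent substrates ER (1A2), BMC (2C19), MMC (2D6), VividGreen or VividRed (3A4).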

[9] = target: Cytochrome P450 3A4 (Homo sapiens, UniProt P08684); assay: Inhibition of recombinant human CYP3A4 expressed in Escherichia coli using VR as probe substrate incubated for 15 to 60 mins by fluorometric assay; assay type: ADME; in short: as §2
Cytochrome P450 3A4, sequence (P08684 whole entry): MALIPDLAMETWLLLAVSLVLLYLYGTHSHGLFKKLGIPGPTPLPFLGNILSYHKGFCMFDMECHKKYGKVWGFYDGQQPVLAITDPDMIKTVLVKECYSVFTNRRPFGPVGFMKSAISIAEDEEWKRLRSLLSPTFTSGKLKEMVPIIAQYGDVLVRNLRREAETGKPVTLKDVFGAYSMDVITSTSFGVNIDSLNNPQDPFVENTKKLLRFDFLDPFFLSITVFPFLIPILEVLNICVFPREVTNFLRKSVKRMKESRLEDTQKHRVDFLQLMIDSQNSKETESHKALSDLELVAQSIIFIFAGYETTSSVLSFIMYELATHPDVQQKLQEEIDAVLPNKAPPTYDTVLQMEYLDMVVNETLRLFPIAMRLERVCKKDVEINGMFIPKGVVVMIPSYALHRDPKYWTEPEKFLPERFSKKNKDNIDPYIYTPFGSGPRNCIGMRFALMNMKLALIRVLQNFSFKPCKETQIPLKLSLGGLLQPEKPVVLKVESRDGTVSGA

[10] = Clearance in Wistar Han rat blood at 1 mg/kg/hr, iv measured upto 26 hrs by LC-MS/MS analysis; assay type: ADME, organism-based
[11] = Total blood clearance in CD1 mouse at 1 mg/kg/hr, iv measured upto 24 hrs by LC-MS/MS analysis relative to hepatic blood flow; assay type: ADME, organism-based; details: in vivo
In short: (§3)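 Surgically cannulated male CD1 mice (n = 3), 1 h iv infusion via jugular vein at 1 mg/kg/h (0.2 mg/mL in 2% DMSO/98% 10% Kleptose HPB in saline, 5 mL/kg/h). Tail-vein blood to 24 h plus terminal cardiac sample at 26 h; LC-MS/MS, LLQ 5 ng/mL. Mean ± SD.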

[12] = Volume of distribution at steady state in CD1 mouse at 1 mg/kg/hr, iv measured upto 24 hrs by LC-MS/MS analysis; assay type: ADME, organism-based; details: in vivo, read-out: Vdss; in short: as §3
[13] = Volume of distribution at steady state in Wistar Han rat at 1 mg/kg/hr, iv measured upto 26 hrs by LC-MS/MS analysis; assay type: ADME, organism-based; details: in vivo, read-out: Vdss
[14] = Volume of distribution at steady state in Beagle dog at 1 mg/kg/hr, iv measured upto 28 hrs by LC-MS/MS analysis; assay type: ADME, organism-based, Canis lupus familiaris; details: in vivo, read-out: Vdss
[15] = Half life in CD1 mouse at 1 mg/kg/hr, iv measured upto 24 hrs by LC-MS/MS analysis; assay type: ADME, organism-based; details: in vivo; in short: as §3
[16] = Half life in Wistar Han rat at 1 mg/kg/hr, iv measured upto 26 hrs by LC-MS/MS analysis; assay type: ADME, organism-based; details: in vivo
[17] = Half life in Beagle dog at 1 mg/kg/hr, iv measured upto 28 hrs by LC-MS/MS analysis; assay type: ADME, organism-based, Canis lupus familiaris; details: in vivo
[18] = AUC(0 to t) in Wistar Han rat at 1 mg/kg, po measured upto 24 hrs by HPLC-MS/MS analysis; assay type: ADME, organism-based; parameters: route oral, dose 1 mg/kg, time <=24; details: in vivo
In short: (§4)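 Oral suspension in 1% (w/v) hydroxypropylmethyl cellulose in water; male rats (n = 3) and male dogs (n = 4). AUC taken from 0 h to last quantifiable time point; Cmax is maximum observed plasma concentration; Tmax reported as median. Mean ± SD.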

[19] = AUC(0 to t) in Beagle dog at 5 mg/kg, po measured upto 24 hrs by HPLC-MS/MS analysis; assay type: ADME, organism-based, Canis lupus familiaris; parameters: route oral, dose 5 mg/kg, time <=24; details: in vivo; in short: as §4
[20] = Cmax in Beagle dog at 5 mg/kg, po measured upto 24 hrs by HPLC-MS/MS analysis; assay type: ADME, organism-based, Canis lupus familiaris; parameters: route oral, dose 5 mg/kg, time <=24; details: in vivo; in short: as §4
[21] = target: CREB-binding protein (Homo sapiens) (UniProt Q92793); assay: Binding affinity to CBP (unknown origin) assessed as change in melting temperature
CREB-binding protein (Homo sapiens), sequence (Q92793 2-2442 limits assumed): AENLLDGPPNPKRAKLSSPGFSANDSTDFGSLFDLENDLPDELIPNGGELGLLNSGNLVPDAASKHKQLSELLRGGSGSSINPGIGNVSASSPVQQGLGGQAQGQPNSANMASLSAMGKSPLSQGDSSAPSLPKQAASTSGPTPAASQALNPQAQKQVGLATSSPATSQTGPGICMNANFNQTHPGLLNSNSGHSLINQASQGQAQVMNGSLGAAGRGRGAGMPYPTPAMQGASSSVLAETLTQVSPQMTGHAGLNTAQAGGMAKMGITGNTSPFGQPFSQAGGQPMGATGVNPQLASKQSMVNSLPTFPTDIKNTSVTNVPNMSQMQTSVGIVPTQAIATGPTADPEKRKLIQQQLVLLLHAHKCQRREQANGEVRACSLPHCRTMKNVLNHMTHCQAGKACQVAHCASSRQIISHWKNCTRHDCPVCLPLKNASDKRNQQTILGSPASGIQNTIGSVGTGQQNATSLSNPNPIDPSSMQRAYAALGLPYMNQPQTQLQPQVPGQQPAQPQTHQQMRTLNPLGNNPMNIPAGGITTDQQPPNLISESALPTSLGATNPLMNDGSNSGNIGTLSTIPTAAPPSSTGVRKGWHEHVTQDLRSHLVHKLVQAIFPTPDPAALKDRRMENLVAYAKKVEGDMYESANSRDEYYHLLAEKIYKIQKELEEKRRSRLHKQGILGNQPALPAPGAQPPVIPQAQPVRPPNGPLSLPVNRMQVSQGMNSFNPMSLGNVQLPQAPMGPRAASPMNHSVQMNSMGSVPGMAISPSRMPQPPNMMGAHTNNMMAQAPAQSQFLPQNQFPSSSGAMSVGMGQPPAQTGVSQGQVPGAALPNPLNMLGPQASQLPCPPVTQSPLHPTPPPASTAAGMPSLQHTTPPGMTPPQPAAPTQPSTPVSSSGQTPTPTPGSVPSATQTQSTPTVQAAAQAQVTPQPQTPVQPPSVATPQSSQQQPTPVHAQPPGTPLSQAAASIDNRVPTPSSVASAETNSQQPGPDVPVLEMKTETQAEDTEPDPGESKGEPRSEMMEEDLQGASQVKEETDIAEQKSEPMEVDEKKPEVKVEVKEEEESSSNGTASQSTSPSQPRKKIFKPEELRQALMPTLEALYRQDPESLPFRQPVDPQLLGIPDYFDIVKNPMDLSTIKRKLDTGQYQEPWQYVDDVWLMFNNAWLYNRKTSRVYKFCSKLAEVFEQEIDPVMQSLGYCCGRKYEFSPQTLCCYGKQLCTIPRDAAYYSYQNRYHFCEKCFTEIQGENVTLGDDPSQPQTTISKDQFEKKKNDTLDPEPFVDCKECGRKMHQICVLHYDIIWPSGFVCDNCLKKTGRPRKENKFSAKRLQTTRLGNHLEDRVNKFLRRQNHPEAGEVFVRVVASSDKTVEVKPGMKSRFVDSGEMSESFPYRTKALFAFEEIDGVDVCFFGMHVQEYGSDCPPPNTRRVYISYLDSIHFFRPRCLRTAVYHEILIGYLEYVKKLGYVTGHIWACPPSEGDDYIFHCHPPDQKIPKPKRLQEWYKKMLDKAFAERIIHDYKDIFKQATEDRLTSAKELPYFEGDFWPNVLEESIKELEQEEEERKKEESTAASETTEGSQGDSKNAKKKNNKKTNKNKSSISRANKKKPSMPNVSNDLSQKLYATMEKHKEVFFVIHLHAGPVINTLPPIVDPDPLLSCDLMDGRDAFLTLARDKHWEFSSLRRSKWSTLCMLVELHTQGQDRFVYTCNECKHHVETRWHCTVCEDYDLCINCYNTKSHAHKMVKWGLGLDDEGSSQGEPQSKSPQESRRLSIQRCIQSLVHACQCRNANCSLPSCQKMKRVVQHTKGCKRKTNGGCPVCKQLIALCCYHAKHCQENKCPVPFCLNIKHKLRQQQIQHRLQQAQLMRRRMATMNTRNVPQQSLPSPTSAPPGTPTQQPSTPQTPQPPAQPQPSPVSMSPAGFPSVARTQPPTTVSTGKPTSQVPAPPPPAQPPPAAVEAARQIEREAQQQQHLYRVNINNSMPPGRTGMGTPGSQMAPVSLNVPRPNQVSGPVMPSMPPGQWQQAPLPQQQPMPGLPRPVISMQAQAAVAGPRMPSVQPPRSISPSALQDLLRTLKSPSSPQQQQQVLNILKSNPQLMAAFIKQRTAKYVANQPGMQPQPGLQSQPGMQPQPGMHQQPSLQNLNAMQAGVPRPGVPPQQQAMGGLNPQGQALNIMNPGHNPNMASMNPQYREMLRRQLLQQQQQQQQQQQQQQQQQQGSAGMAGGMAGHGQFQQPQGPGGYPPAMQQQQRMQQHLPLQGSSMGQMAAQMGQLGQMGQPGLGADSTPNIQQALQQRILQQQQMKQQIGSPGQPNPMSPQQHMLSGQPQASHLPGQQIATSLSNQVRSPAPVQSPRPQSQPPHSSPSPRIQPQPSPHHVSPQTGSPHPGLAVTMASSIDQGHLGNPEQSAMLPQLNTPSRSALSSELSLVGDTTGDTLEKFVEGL

[22] = target: T1, Bromodomain-containing protein 4; assay: Binding affinity to BRD4 (unknown origin) assessed as change in melting temperature
[23] = target: CREB-binding protein (Homo sapiens) (UniProt Q92793); assay: Binding affinity to CBP (unknown origin) by ITC assay
[24] = target: T1, Bromodomain-containing protein 4; assay: Binding affinity to BRD4 (unknown origin) by ITC assay
[25] = Passive permeability in MDCK cells; assay type: ADME, cell-based, Canis lupus familiaris; details: dog, read-out: permeability
[26] = rat, hepatocytes, 2 h, 0.5 µM
[27] = dog, hepatocytes, 2 h, 0.5 µM
[28] = human, hepatocytes, 2 h, 0.5 µM
[29] = Clearance in CD1 mouse blood at 1.4 mg/kg/hr, iv measured upto 24 hrs by LC-MS/MS analysis

IC50 [1]: 100 nM
IC50 [2]: 316 nM
IC50 [3]: 39.8 nM
CLint [4]: < 0.86 mL/min/g liver
fraction unbound [5]: 0.1
fraction unbound [6]: 0.16
fraction unbound [7]: 0.17
IC50 [8]: > 50000 nM
IC50 [9]: > 50000 nM
clearance [10]: 20 mL/min/kg
CLH [11]: 19%
Vd [12]: 1.9 L/kg
Vd [13]: 2.2 L/kg
Vd [14]: 3.1 L/kg
half-life [15]: 1.2 h
half-life [16]: 1.4 h
half-life [17]: 1.8 h
AUC(0-t) at 24 h [18]: 467 ng·h/mL
AUCt [19]: 367 ng·h/mL
Cmax [20]: 177 ng/mL
ΔTm [21]: 3.4 °C
ΔTm [22]: 9.9 °C
Activity [23]: 1730 nM
Activity [24]: 47.5 nM
Papp [25]: 34.6 ×10⁻⁶ cm/s
CLint [26]: < 0.86 mL/min/g liver
CLint [27]: 2.4 mL/min/g liver
CLint [28]: < 0.86 mL/min/g liver
clearance [29]: 23 mL/min/kg
Compound: COC[C@@H](C)n1c(C2CCOCC2)nc2cnc3cc(-c4c(C)noc4C)c(OC)cc3c21

From ChEMBL document CHEMBL4842350, “Discovery of a Novel Bromodomain and Extra Terminal Domain (BET) Protein Inhibitor, I-BET282E, Suitable for Clinical Progression” (J Med Chem, 2021)
